The structures appear in SMILES notation.

The subject of data set [1] is RG2. Briefly: Uptake in rat RG2 cells. The format is ADME, cell-based. The gist of the method: (§1)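 Paired time-course uptake over 120 min in HSV1-tk transduced RG2TK+ and wild-type RG2 cells. Medium held 18F tracer (10 kBq/mL) with [3H]TdR (3.7 kBq/mL) and [14C]FIAU (0.37 kBq/mL) as references. 18F gamma-counted at once, 3H/14C by liquid scintillation 24-36 h later. Net accumulation rate, (mL medium/min)/g cells, taken from slope of (dpm/g cells)/(dpm/mL medium) vs time and normalized to TdR.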

Data set [2] relates to RG2. Put plainly: Ratio of uptake in rat RG2TK+ cells to RG2 cells. The format is ADME, cell-based. Summed up: as §1
The subject of data set [3] is RG2. Put plainly: Uptake in HSV1 thymidine kinase expressing rat RG2TK+ cells. The format is ADME, cell-based. Summed up: as §1
Data set [4] can be described thus: Partition coefficient, log P at pH 7.4. Conditions: octanol/water. The format is physicochemical. The gist of the method: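 Octanol/PBS shake-flask: 20 µL radiolabeled tracer in saline added to 0.5 mL each 1-octanol and PBS (pH 6.4, 7.0, 7.4, 8.4); vortexed 1 min, centrifuged 5 min; 20 µL of each layer weighed and 18F gamma-counted (400-550 keV). log P = log10(counts per g octanol / counts per g water).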

For the compound `O=c1[nH]c(=O)n([C@@H]2O[C@H](CO)[C@@H](O)[C@@H]2[18F])cc1C(F)(F)F`, the Drug uptake in the data set on RG2 [1] is 0.004 mL/min/mg; in the data set on RG2 [3] it was 0.051 mL/min/mg. Also, in the data set on RG2 [2], the Ratio is 13. Besides, in data set [4], the logD was found to be 0.03.

With `Nc1nc(O)c2ncn(COC(CO)C[18F])c2n1` (stereo not drawn), the Drug uptake in the data set with RG2 [1] turned out to be 0.0004 mL/min/mg; in the data set on RG2 [3], 0.0077 mL/min/mg. Besides, the Ratio in the data set with RG2 [2] was determined as 19.

`O=c1[nH]c(=O)n([C@@H]2O[C@H](CO)[C@@H](O)[C@@H]2F)cc1CC[18F]`: the figures for the Drug uptake with RG2 [1] and in the data set on RG2 [3] were 0.00053 mL/min/mg and 0.29 mL/min/mg, respectively. Also, the Ratio with RG2 [2] was 550.

On to `O=c1[nH][14c](=O)n([C@@H]2O[C@H](CO)[C@@H](O)[C@@H]2F)cc1I`, for which the values for the Drug uptake in the data set on RG2 [1] and in the data set with RG2 [3] were 0.048 mL/min/mg and 0.274 mL/min/mg, respectively. Besides, the Ratio in the data set with RG2 [2] was 5.7. This compound also gave a logD in data set [4] of -0.1.

`Nc1nc(=O)c2ncn(CCC(CO)C[18F])c2[nH]1` (stereo not drawn): the Drug uptake in the data set with RG2 [1] stood at 0.0032 mL/min/mg; with RG2 [3], 0.022 mL/min/mg. Moreover, in the data set with RG2 [2], the Ratio turned out to be 6.9.

Regarding `O=c1[nH]c(=O)n([C@@H]2O[C@H](CO)[C@@H](O)[C@@H]2[18F])cc1/C=C/Br`, the Drug uptake was -0.001 mL/min/mg in the data set with RG2 [1] and 0.035 mL/min/mg with RG2 [3]. In data set [4], this compound registered a log distribution coefficient (logD) of 1.02.

For `CCCc1cn([C@@H]2O[C@H](CO)[C@@H](O)[C@@H]2[18F])c(=O)[nH]c1=O`, the Drug uptake in the data set on RG2 [1] is -0.001 mL/min/mg; with RG2 [3], 0.014 mL/min/mg. Moreover, the log distribution coefficient (logD) in data set [4] worked out at 0.5.

What is called logD is the decadic logarithm of the distribution of all forms, ionised or not, between an organic phase and buffer at a given pH.

The record behind these values is ChEMBL document CHEMBL1146180, “Synthesis and evaluation of [18F] labeled pyrimidine nucleosides for positron emission tomography imaging of herpes simplex virus 1 thymidine kinase gene expression” (J Med Chem, 2006).
